The values below come from ChEMBL document CHEMBL4627381, “Licochalcone A Selectively Resensitizes ABCG2-Overexpressing Multidrug-Resistant Cancer Cells to Chemotherapeutic Drugs” (J Nat Prod, 2020).

Broadly, the IC50 is the concentration at which inhibition is half-maximal.

Active and inactive are the calls of the source. No cut-off for these calls is given here.

One series relates to S1-M1-80. The experiment in a line: Downregulation of ABCG2 expression in human S1-M1-80 cells at 0.5 to 3 uM incubated for 72 hrs by Western blot analysis. In kind it is functional, cell-based. In outline:
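S1-M1–80 and H460-MX20 cells were treated with 0.5–3.0 μM or DMSO vehicle for 72 h, then run on SDS-PAGE and immunoblotted with BXP-21 (1:15000) for ABCG2. α-Tubulin (1:100000) served as loading control, with HRP goat anti-mouse secondary. Bands were quantified as mean ± SEM of three independent experiments.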
Background: A western blot detects proteins with antibodies after separation by electrophoresis.

Series [1] deals with HEK293. The experiment in a line: Effect on Colchicine-induced cytotoxicity against HEK293 cells assessed as fold change in colchicine IC50 at 2 uM after 72 hrs by CCK8 assay relative to colchicine IC50. To be noted: human, hek293, 72 h. In kind it is cell-based. In outline:
(§1)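 Reversal assay in parental pcDNA-HEK293 and transfected HEK293 lines (ABCB1 for colchicine, ABCC1 for etoposide, ABCG2 for mitoxantrone/topotecan). Substrate drug series was given with or without nontoxic modulator (0.5, 1.0, 2.0 or 3.0 μM) for 72 h, with a CCK-8 read-out. Fold-reversal is substrate IC50 without modulator divided by IC50 with modulator. Three independent experiments.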
Background: Formazan colour is commonly taken as a measure of viable cells.

In series [2] the test system is HEK293. In words: Effect on Colchicine-induced cytotoxicity against HEK293 cells assessed as fold change in colchicine IC50 at 3 uM after 72 hrs by CCK8 assay relative to colchicine IC50. Conditions: human, hek293, 72 h. In kind it is cell-based. The gist of the method:
as §1

The subject of series [3] is S1. In words: Induction of apoptosis in human S1 cells assessed as viable cells at 10 uM incubated for 48 hrs by annexin V/propidium iodide staining based flow cytometry (reference value: 94.1%). In kind it is functional. To be noted: S1, 48 h, read-out: Activity.
For series [4], the target named is T1, Broad substrate specificity ATP-binding cassette transporter ABCG2 (Homo sapiens, UniProt Q9UNQ0).
T1 sequence (Q9UNQ0 whole entry): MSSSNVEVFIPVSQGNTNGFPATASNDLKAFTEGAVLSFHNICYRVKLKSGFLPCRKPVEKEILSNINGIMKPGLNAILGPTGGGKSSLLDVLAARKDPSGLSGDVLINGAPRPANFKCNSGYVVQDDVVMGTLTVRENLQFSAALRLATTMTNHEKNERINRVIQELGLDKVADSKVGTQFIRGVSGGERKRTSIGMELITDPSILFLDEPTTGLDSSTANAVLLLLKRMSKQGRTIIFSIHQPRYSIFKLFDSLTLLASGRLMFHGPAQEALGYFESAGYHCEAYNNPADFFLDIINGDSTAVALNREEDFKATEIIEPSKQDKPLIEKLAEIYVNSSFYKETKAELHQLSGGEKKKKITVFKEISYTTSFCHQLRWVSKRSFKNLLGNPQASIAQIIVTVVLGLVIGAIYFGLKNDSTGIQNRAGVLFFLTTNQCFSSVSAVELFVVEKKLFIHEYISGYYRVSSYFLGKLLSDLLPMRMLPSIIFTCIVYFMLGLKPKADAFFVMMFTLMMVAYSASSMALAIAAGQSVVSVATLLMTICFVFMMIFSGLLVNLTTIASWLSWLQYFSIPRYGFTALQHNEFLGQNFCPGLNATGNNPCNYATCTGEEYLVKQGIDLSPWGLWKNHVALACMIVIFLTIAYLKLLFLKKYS
The experiment in a line: Reversal of human ABCG2-mediated multidrug resistance in HEK293/R482 cells assessed as fold change in mitoxantrone IC50 at 1 uM after 72 hrs by CCK8 assay relative to mitoxantrone IC50. The format is cell-based. In outline: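 Cells were seeded at 5000/well for 24 h, then given colchicine, etoposide, mitoxantrone or topotecan ± non-toxic modulator (0.5–3.0 μM) for 72 h, with DMSO up to 0.5%. IC50 came from fitted curves (mean ± SD, three experiments). Fold-reversal = IC50 without modulator ÷ IC50 with modulator.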

Series [5] deals with ATP-dependent translocase ABCB1 (Homo sapiens, UniProt P08183). In words: Modulation of human ABCB1 expressed in HEK293/MDR19 cells assessed as increase in intracellular calcein-AM accumulation at 20 uM incubated for 10 mins by FACScan flow cytometry. In kind it is cell-based. The gist of the method: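 Cells held drug-free 7 days. 3 × 10^5 cells in IMDM with 5% FCS were loaded with calcein-AM for 10 min, with or without 20 μM LCA. Reference inhibitors were tariquidar 3 μM (ABCB1) and MK-571 25 μM (ABCC1). Calcein fluorescence (ex 485/em 535 nm) was read by flow cytometry; at least three independent experiments.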
Chain of ATP-dependent translocase ABCB1 (P08183 whole entry): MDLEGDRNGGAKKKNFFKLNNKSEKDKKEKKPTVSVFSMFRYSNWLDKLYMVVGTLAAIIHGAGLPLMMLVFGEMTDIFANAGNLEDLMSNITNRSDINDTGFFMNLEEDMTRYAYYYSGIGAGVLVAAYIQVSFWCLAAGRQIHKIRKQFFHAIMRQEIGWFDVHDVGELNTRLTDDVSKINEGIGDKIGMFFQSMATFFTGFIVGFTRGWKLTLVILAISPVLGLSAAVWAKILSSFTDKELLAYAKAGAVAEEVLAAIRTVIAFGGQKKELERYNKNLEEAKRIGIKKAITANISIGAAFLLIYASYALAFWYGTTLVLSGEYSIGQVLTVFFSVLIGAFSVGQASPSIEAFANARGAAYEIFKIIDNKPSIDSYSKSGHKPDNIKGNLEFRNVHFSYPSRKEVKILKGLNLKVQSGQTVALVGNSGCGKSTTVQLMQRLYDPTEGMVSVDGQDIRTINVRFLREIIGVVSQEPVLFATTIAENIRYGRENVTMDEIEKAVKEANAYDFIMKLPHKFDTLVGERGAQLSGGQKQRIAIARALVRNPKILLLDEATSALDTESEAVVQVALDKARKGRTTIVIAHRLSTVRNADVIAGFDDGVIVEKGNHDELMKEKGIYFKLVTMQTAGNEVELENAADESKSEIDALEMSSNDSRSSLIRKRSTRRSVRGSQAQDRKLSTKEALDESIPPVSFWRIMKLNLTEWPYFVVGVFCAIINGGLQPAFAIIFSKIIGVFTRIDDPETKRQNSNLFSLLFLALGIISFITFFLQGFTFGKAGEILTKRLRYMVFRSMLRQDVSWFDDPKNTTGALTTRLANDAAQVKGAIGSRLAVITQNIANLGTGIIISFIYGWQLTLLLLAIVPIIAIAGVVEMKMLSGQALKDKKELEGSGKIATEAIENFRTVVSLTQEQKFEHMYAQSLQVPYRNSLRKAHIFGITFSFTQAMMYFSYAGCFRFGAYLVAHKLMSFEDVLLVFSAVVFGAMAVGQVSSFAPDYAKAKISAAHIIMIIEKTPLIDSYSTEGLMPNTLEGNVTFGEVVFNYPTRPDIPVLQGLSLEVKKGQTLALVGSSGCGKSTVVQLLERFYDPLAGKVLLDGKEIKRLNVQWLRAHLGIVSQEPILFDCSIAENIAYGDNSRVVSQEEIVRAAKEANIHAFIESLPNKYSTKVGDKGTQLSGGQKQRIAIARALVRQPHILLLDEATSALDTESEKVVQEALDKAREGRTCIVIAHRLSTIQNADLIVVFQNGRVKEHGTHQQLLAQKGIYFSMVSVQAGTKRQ

Series [6] deals with T1, Broad substrate specificity ATP-binding cassette transporter ABCG2. The experiment in a line: Reversal of ABCG2 (unknown origin)-mediated multidrug resistance in human H460-MX20 cells assessed as fold change in topotecan IC50 at 0.5 uM after 72 hrs by MTT assay relative to topotecan IC50. The format is cell-based. In outline:
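Cells held drug-free 7 days, seeded at 5000 per well for 24 h, then exposed 72 h to mitoxantrone or topotecan dilutions with DMSO (≤0.5%), LCA 0.5–3.0 μM, or Ko143 1.0 μM. Viability was read by MTT. IC50 came from fitted dose-response curves of three independent experiments. Fold-reversal = IC50 without modulator divided by IC50 with modulator.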

Series [7] is described as follows: Cytotoxicity against human NCI-H460/MX20 cells harboring ABCG2 after 72 hrs by MTT assay. In kind it is functional, cell-based. To be noted: NCI-H460/MX20, 72 h. In outline:
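Cells seeded at 5000/well, allowed 24 h, then exposed to a concentration series for 72 h at 37 °C in DMSO vehicle (up to 0.5% v/v). HEK293 lines were read with CCK-8 and cancer lines with MTT. IC50 was taken from fitted dose-response curves over at least three independent experiments. Lines were kept drug-free for 7 days before assay.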

In series [8] the test system is HEK293. In words: Effect on etoposide-induced cytotoxicity against HEK293 cells assessed as fold change in etoposide IC50 at 2 uM after 72 hrs by CCK8 assay relative to etoposide IC50. In kind it is cell-based. Conditions: human, hek293, 72 h. The gist of the method: as §1
Series [9] deals with S1. The experiment in a line: Induction of apoptosis in human S1 cells assessed as necrotic cells at 10 uM incubated for 48 hrs by annexin V/propidium iodide staining based flow cytometry (reference value: 0.2%). In kind it is functional. The gist of the method:
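S1 cells were exposed for 48 h to DMSO, 10 μM compound, 5 μM topotecan, or 5 μM topotecan plus 10 μM compound. They were then stained with 1.25 μg/mL annexin V–FITC and 0.1 mg/mL PI for 15 min at room temperature. 10000 cells per sample were analysed by flow cytometry; three independent experiments.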
A general note: Flow cytometry measures light scatter and fluorescence of single cells or particles in a stream.

Series [10] deals with S1. In words: Effect on topotecan-induced cytotoxicity against human S1 cells assessed as fold change in topotecan IC50 at 2 uM after 72 hrs by MTT assay relative to topotecan IC50. The format is functional. In outline: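 Parental S1 colon and H460 lung cancer cells were exposed for 72 h to a mitoxantrone or topotecan concentration series, with or without modulator at 0.5–3.0 μM, and read by MTT. Fold-reversal is IC50 without modulator divided by IC50 with modulator, taken from dose-response curves of three independent experiments.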

Series [11] deals with T1, Broad substrate specificity ATP-binding cassette transporter ABCG2. In words: Reversal of ABCG2 (unknown origin)-mediated multidrug resistance in human S1-M1-80 cells assessed as fold-change in topotecan IC50 at 0.5 uM after 72 hrs by MTT assay relative to topotecan IC50. In kind it is cell-based. To be noted: s1-m1-80, 72 h. The gist of the method:
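MTT readout in S1-M1-80 colon cancer cells (mitoxantrone-selected, held in 80 μM mitoxantrone, then drug-free 7 days before assay). Cells were seeded at 5000/well for 24 h, then given increasing mitoxantrone or topotecan with DMSO or non-toxic modulator for 72 h at 37 °C. IC50 came from fitted dose-response curves (at least three independent experiments). Fold-reversal = IC50 without modulator ÷ IC50 with modulator.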

`C=CC(C)(C)c1cc(/C=C/C(=O)c2ccc(O)cc2)c(OC)cc1O` [LICOAGROCHACONE A]: the result in the series with S1-M1-80 was inactive. The “fold change (FC)” value came to 0.9 in the series with HEK293 [1]; 0.9 with HEK293 [2]; 7.1 in series [4]; 3.6 in series [6]; 0.7 in the series with HEK293 [8]; 0.9 in the series on S1 [10]. For the same molecule, in series [11], the “fold change (FC)” value was 9.8. Further, the viability at 10 µM with S1 [3] amounted to 95.4%. The Activity entry in [5] is reported as “Not Active”; with S1 [9] it was 0.2%. The IC50 in series [7] fell in the range of 10 to 50 µM.
